Bioassay records (PubChem)
The entries come from a sample that favours hits as a whole.
NOD2 RIPK2 PPI: blocks binding of human NOD2 to RIPK2 | AID 624267 | 360,000 compounds, 0.38% hits | O43353 | CHO BLA complementation NOD2-RIPK2, CCF4 ratio | inhibition, % at 4.98 µM; in the data active = inhibition above about 21%;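 also: 0% = vehicle only and 100% = reference blocker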
TLR9-MyD88 block: TLR9-MyD88 interaction inhibition. inhibition, % at 4.98 µM. CHO BLA complementation TLR9-MyD88, CCF4 FRET ratio. Q9NR96+Q99836. 340,000 compounds, 0.21% hits. AID 504734;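 active = inhibition above the mean over all tested compounds plus 3 SD, cut at about 21% in these data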;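 also: 0% = DMSO only wells and 100% = clavulanate BLA inhibitor control wells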
UPR CHOP act: apoptotic UPR (CHOP) activation; CHO-CHOP luciferase reporter, luminescence; percent of tunicamycin response over DMSO baseline; activation, % at 10 µM; 330,000 compounds, 0.34% hits;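 active = at 10 µM dose, activation of 40% or more, normalized to positive control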;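 also: 100% = tunicamycin at 10 µg/mL and 0% = DMSO alone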
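System: CHO-CHOP luciferase reporter cell line | Buffer or medium: F12 medium containing 10% fetal bovine serum | Doses: One dose, 10 µM in 0.5% DMSO | Times: 6 h compound exposure at 37 °C after overnight seeding | Signal: Luciferase luminescence | Read-out: % activation vs tunicamycin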
TLR4 MyD88 comp: blocks binding of human TLR4 to MyD88 | O00206+Q99836 | HeLa CL3-4 TLR4/MyD88 BLA complementation, FRET ratio | inhibition, % at 8.4 µM | 200,000 compounds, 0.18% hits; in the data active = inhibition above about 25%;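 also: 0% = vehicle and 100% = reference inhibitor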
Target sequence (O00206 whole entry, looked up): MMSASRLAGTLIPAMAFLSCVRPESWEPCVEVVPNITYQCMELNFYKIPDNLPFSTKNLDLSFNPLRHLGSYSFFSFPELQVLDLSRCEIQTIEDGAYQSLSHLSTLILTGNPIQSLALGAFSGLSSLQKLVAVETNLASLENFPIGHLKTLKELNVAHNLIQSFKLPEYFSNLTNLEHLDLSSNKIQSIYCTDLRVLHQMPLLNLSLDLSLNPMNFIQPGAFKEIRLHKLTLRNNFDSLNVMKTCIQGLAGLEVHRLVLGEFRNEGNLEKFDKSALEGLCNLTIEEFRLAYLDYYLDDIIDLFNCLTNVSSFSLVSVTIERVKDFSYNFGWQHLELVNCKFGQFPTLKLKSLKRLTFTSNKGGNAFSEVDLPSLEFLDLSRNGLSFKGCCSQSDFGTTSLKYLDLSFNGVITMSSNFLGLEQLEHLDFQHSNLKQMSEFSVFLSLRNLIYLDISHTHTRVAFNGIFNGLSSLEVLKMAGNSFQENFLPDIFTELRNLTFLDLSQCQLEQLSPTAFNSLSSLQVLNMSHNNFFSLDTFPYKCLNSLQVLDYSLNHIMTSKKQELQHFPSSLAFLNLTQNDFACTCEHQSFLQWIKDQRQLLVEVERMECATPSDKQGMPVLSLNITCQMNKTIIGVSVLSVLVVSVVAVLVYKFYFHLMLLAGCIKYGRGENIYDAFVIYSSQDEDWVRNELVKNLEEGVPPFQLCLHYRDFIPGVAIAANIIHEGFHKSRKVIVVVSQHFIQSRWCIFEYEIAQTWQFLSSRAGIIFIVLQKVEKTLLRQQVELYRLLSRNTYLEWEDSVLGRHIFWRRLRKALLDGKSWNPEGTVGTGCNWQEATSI
Target sequence (Q99836 whole entry, looked up): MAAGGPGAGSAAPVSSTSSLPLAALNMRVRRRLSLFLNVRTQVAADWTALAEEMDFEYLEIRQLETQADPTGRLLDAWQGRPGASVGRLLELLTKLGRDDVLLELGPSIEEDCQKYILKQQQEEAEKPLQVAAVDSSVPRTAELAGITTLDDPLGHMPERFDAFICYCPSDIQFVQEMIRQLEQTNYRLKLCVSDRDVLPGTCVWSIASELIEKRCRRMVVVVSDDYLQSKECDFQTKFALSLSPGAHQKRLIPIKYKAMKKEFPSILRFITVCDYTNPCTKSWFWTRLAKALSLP
CHOP inh: CHOP inhibition in unfolded protein response | CHO-K1 CHOP-promoter luciferase, tunicamycin-induced, 15-18 h | 220,000 compounds, 3.8% hits | inhibition, % at 10 µM;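 active = compounds that reduced the stress-induced luciferase reporter signal by more than about 70% of percent inhibition, limit read from the data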;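 also: 0% = tunicamycin plus vehicle and 100% = wells without tunicamycin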
UPR XBP1 act: activators of adaptive arm of unfolded protein response (XBP1) | activation, % at 20 µM | CHO-XBP1 luciferase reporter, IRE1-XBP1 UPR activation, luminescence; percent of tunicamycin response, DMSO as zero | 330,000 compounds, 0.33% hits;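 active = versus positive control, 20 µM dose yields 30% or more activation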;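 also: 100% = tunicamycin at 10 µg/mL and 0% = DMSO only wells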
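Material: CHO-XBP1 cells stably carrying IRE1-XBP1-driven luciferase reporter / Amount: 1000 cells per well / Compound: 20 µM, 1% DMSO / Times: 6 h treatment, 37 °C / Detection: luciferase luminescence / Measure: % activation of reporter signal versus tunicamycin and DMSO controls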
An asterisk follows results filed as active.

Results for Cc1ccc(O)c(C(=O)CC(=O)c2ccccc2Cl)c1 ?
NOD2 RIPK2 PPI: 5; TLR9-MyD88 block: -9; UPR CHOP act: 6; TLR4 MyD88 comp: 1; CHOP inh: 103*; UPR XBP1 act: 3

What do the screens show for `O=C(/C=C/c1cccc([N+](=O)[O-])c1)c1ccc([N+](=O)[O-])o1`?
NOD2 RIPK2 PPI: 5; TLR9-MyD88 block: 8

How did O=C(/C=C/c1ccc(Br)cc1)NC(=S)NNC(=O)c1ccco1 do in these assays?
NOD2 RIPK2 PPI: 0; TLR9-MyD88 block: -10; UPR CHOP act: -1; TLR4 MyD88 comp: 0; CHOP inh: 76*; UPR XBP1 act: 4

How did Cc1cc(Cl)c(S(=O)(=O)NC2CCCC2)cc1OCC(=O)NC1CCCCC1 do in these assays?
NOD2 RIPK2 PPI: -10; TLR9-MyD88 block: -8; UPR CHOP act: -1; TLR4 MyD88 comp: -11; CHOP inh: 70*; UPR XBP1 act: -2

How did CCCc1sc(N/N=C/c2ccccn2)nc1-c1ccc(F)cc1 do in these assays?
NOD2 RIPK2 PPI: -12; TLR9-MyD88 block: -8; UPR CHOP act: 20; TLR4 MyD88 comp: 0; CHOP inh: 87*; UPR XBP1 act: 7

How did COc1ccc2[nH]c3c(=O)n(N)c(=O)[nH]c3c2c1 do in these assays?
NOD2 RIPK2 PPI: -3; TLR9-MyD88 block: -1; UPR CHOP act: 0; UPR XBP1 act: -5

How did Cc1cccc(C(=O)N[C@H](C(=O)Nc2cc(S(=O)(=O)N3CCCCC3)ccc2C)C(C)C)c1 do in these assays?
NOD2 RIPK2 PPI: -4; TLR9-MyD88 block: 4; UPR CHOP act: 2; TLR4 MyD88 comp: -8; CHOP inh: 17; UPR XBP1 act: -4

Results for O=C(NC(Cc1c[nH]c2ccccc12)C(=O)O)c1cccc(S(=O)(=O)N2CCCCC2)c1 (stereo not given) ?
NOD2 RIPK2 PPI: 4; TLR9-MyD88 block: -14

Results for O=C(Nn1nnnc1Nc1ccccc1)C12CC3CC(CC(C3)C1)C2 ?
NOD2 RIPK2 PPI: -7; TLR9-MyD88 block: -11; UPR CHOP act: 0; TLR4 MyD88 comp: -15; CHOP inh: 94*; UPR XBP1 act: -8

How did Clc1ccc2nc(C3CCCCC3)c(CC3CCCCC3)n2c1 do in these assays?
NOD2 RIPK2 PPI: -1

Results for O=C(c1ccc(Cl)c(Cl)c1)N1CCC(=O)N([C@H](COCc2cccc(C(F)(F)F)c2)Cc2ccccc2)CC1 ?
NOD2 RIPK2 PPI: -11

How did Cc1ccc(N(CC(=O)N/N=C/c2cc(C)n(-c3ccccc3)c2C)S(C)(=O)=O)c(C)c1 do in these assays?
NOD2 RIPK2 PPI: 8; TLR9-MyD88 block: 5; UPR CHOP act: -1; TLR4 MyD88 comp: 11; CHOP inh: 73*; UPR XBP1 act: 4

What do the screens show for `CCCOc1ccc(-c2nnc(-c3ccco3)o2)cc1`?
NOD2 RIPK2 PPI: 0; TLR9-MyD88 block: -2; UPR CHOP act: -5; TLR4 MyD88 comp: 0; CHOP inh: 15; UPR XBP1 act: -6

What do the screens show for `COc1cc(CNc2nc(C)c([N+](=O)[O-])c(C)c2C#N)cc(OC)c1OC`?
NOD2 RIPK2 PPI: -10; TLR9-MyD88 block: 5; UPR CHOP act: -1; TLR4 MyD88 comp: -12; CHOP inh: 79*; UPR XBP1 act: -1

Results for O=C(c1ccccc1)N1CCN(CC2CC=CCC2)CC1 (stereo not given) ?
NOD2 RIPK2 PPI: -2; TLR9-MyD88 block: -14; UPR CHOP act: 0; TLR4 MyD88 comp: 9; CHOP inh: 79*; UPR XBP1 act: -1

Results for O=C(CCN1C(=O)/C(=C/C=C/c2ccccc2)SC1=S)Nc1ccccn1 ?
NOD2 RIPK2 PPI: -4; TLR9-MyD88 block: 0; UPR CHOP act: 9; TLR4 MyD88 comp: 3; CHOP inh: 85*; UPR XBP1 act: 9

How did O=C(Cc1cccc(NC(=O)C2CCCN(C(=O)C3CCCCC3)C2)c1)Nc1cccc(C(=O)N2CCOCC2)c1 (stereo not given) do in these assays?
NOD2 RIPK2 PPI: 9; TLR9-MyD88 block: 1

What do the screens show for `COc1ccc(-c2oc3ccccc3c(=O)c2OC(C)=O)cc1`?
NOD2 RIPK2 PPI: 2; TLR9-MyD88 block: 3; UPR CHOP act: 3; TLR4 MyD88 comp: -12; CHOP inh: 26; UPR XBP1 act: 5

Results for CCOC(=O)/C=C/C(=O)Nc1ccc(S(=O)(=O)Nc2cc(OC)nc(OC)n2)cc1 ?
NOD2 RIPK2 PPI: 4; TLR9-MyD88 block: 2

Results for CN(CCO)c1ccc2c(c1)OC[C@H](Cc1ccccc1)NS2(=O)=O ?
NOD2 RIPK2 PPI: -2

How did O=C(c1cc2ccccc2o1)N1CCN(c2ccccc2Cl)CC1 do in these assays?
NOD2 RIPK2 PPI: -4; TLR9-MyD88 block: 0; UPR CHOP act: -1; TLR4 MyD88 comp: 1; CHOP inh: 82*; UPR XBP1 act: 1

Results for Cc1cc(Cl)c2c(c1)[C@]1(C(=O)N2)[C@@H]2C(=O)N(Cc3ccccc3)C(=O)[C@@H]2[C@@H]2CCCN21 ?
NOD2 RIPK2 PPI: 3; TLR9-MyD88 block: -15; UPR CHOP act: 0; TLR4 MyD88 comp: -11; CHOP inh: 71*; UPR XBP1 act: -2

Results for O=C(O)CN1C(=O)/C(=C/C=C/c2ccccc2)SC1=S ?
NOD2 RIPK2 PPI: -4; TLR9-MyD88 block: -9; UPR CHOP act: -2; TLR4 MyD88 comp: -12; CHOP inh: -10; UPR XBP1 act: -1

How did COc1ccccc1N1CCN(c2ccc3ccccc3n2)CC1 do in these assays?
NOD2 RIPK2 PPI: 0; TLR9-MyD88 block: -5; UPR CHOP act: 1; UPR XBP1 act: -10

Results for CC1CCN(C(=O)c2ccc(N(C)S(C)(=O)=O)cc2)CC1 ?
NOD2 RIPK2 PPI: -9; TLR9-MyD88 block: 4; UPR CHOP act: 0; TLR4 MyD88 comp: 0; CHOP inh: -6; UPR XBP1 act: 1

What do the screens show for `CCOC(=O)c1ccc(NC(=O)CCC2COc3ccccc3O2)cc1` (stereo not given)?
NOD2 RIPK2 PPI: 1; TLR9-MyD88 block: -1; UPR CHOP act: -2; TLR4 MyD88 comp: 6; CHOP inh: 34; UPR XBP1 act: -3

Results for CC1(C(=O)NC2CCCCCC2)CCN1C(=O)Cc1ccc(-c2ccccc2)cc1 (stereo not given) ?
NOD2 RIPK2 PPI: 1

How did O=C(CCCCl)NC(=S)Nc1cc(C(F)(F)F)ccc1N1CCOCC1 do in these assays?
NOD2 RIPK2 PPI: -2; TLR9-MyD88 block: -6; UPR CHOP act: 0; TLR4 MyD88 comp: 2; CHOP inh: 81*; UPR XBP1 act: 1

Results for CC1CCCC(NC(=O)COC(=O)c2ccccc2NC(=O)c2ccco2)C1C (stereo not given) ?
NOD2 RIPK2 PPI: -10; TLR9-MyD88 block: -2; UPR CHOP act: -2; TLR4 MyD88 comp: 12; CHOP inh: 92*; UPR XBP1 act: 1

Results for CCCc1ccc(S(=O)(=O)NCCc2ccncc2)cc1 ?
NOD2 RIPK2 PPI: 8; TLR9-MyD88 block: -2; UPR CHOP act: -1; TLR4 MyD88 comp: 4; CHOP inh: 66; UPR XBP1 act: 2
